Activity calls are given as the source filed them. No cut-off for these calls is given here.
Tests used:
Thromboxane A2 receptor [1] = biological target: T1, Thromboxane A2 receptor (Homo sapiens, UniProt P21731); experiment: Antagonist activity at human thromboxane A2 receptor isoform alpha expressed in HEK293 cells assessed as inhibition of U46619-induced calcium mobilization; format: functional, cell-based
T1 sequence (P21731 whole entry): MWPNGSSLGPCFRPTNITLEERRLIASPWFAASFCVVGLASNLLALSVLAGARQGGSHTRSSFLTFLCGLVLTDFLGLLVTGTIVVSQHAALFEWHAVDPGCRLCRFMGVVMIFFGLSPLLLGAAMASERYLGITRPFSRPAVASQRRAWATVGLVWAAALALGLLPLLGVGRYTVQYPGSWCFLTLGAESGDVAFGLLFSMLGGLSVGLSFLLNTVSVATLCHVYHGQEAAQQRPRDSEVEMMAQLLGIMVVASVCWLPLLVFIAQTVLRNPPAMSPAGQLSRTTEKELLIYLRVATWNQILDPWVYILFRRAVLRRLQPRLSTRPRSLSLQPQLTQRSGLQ
How it was run: (§1)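 HA-tagged receptor stably overexpressed in HEK293 cells grown in DMEM with 10% FBS. Trypsinized cells washed in Krebs-HEPES pH 7.4, loaded 1 h with Fluo-4/AM (5 µg/mL), rinsed, 150 000 cells/well. Compound (10^-8 to 10^-5 M final) for 10 min before U46619 (1 µM final). Emission at 538; Triton/EGTA calibration, Kd 385 nM. IC50 by nonlinear regression, ≥3 curves.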

Thromboxane A2 receptor [2] = biological target: T1, Thromboxane A2 receptor; experiment: Antagonist activity at human thromboxane A2 receptor isoform beta expressed in HEK293 cells assessed as inhibition of U46619-induced calcium mobilization; format: functional, cell-based; how it was run: as §1
[3] = biological target: T2, Thromboxane A2 receptor (Homo sapiens) (UniProt P21731); experiment: Ratio of IC50 for thromboxane A2 receptor isoform alpha to IC50 for thromboxane A2 receptor isoform beta; format: functional
T2 sequence (whole entry): T1 sequence (P21731 whole entry)
How it was run: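 Selectivity index calculated as IC50 for TPα divided by IC50 for TPβ. Both IC50s come from U46619 (1 µM)-induced Fluo-4 [Ca2+]i assays in HEK293 cells stably overexpressing the respective isoform.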

Platelet = experiment: Inhibition of U46619-induced human platelet aggregation; format: functional, cell-based
How it was run: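 Turbidimetric Born method on PRP from 10 healthy donors aged 20-30, medication-free for 14 days. Platelets adjusted to 3 × 10⁸ cells/mL with PPP, stirred at 1000 rpm. Compound (10^-9 to 10^-5 M) preincubated 3 min at 37 °C, then U46619 (1 µM final). Maximum light transmission read 6 min after inducer; IC50 by nonlinear regression from ≥3 curves.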

[4] = biological target: T2, Thromboxane A2 receptor (Homo sapiens); experiment: Antagonist activity at human thromboxane A2 receptor isoform beta expressed in HEK293 cells assessed as inhibition of U46619-induced calcium mobilization at 0.1 uM; format: functional, cell-based
How it was run: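 HEK293 cells stably overexpressing HA-tagged TPβ, loaded 1 h with Fluo-4/AM (5 µg/mL) in Krebs-HEPES pH 7.4. Compound at 0.1 µM for 10 min, then U46619 (1 µM final). Fluorescence calibrated to [Ca2+]i with Triton X-100 and EGTA; response taken against the rise with U46619 alone.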

SMILES | IC50 (Thromboxane A2 receptor [1]) [nM] | IC50 (Thromboxane A2 receptor [2]) [nM] | Ratio IC50 [3] | IC50 (Platelet) [nM] | Activity [4]
CCCCCNC(=O)NS(=O)(=O)c1cc([N+](=O)[O-])ccc1Oc1ccc(OC)cc1 | 2670 | 446 | 6 | – | –
CC(C)(C)NC(=O)NS(=O)(=O)c1cc([N+](=O)[O-])ccc1Oc1cccc(I)c1 | 470 | 95 | 4.9 | – | –
CCCCCNC(=O)NS(=O)(=O)c1cc([N+](=O)[O-])ccc1Oc1ccc(Br)cc1 | 1010 | 120 | 8.4 | – | –
CCCCCNC(=O)NS(=O)(=O)c1cc([N+](=O)[O-])ccc1Oc1ccc(Cl)cc1 | 871 | 98 | 8.9 | – | –
Cc1ccc(Oc2ccc([N+](=O)[O-])cc2S(=O)(=O)NC(=NC(C)(C)C)NC#N)cc1 | 2080 | 579 | – | – | –
CCCCCNC(=O)NS(=O)(=O)c1cc([N+](=O)[O-])ccc1Oc1cccc(C)c1 | 2530 | 223 | 11.3 | – | –
CC(C)(C)NC(=O)NS(=O)(=O)c1cc([N+](=O)[O-])ccc1Oc1ccccc1Br | 2580 | 151 | 17 | – | –
CC(C)(C)NC(=O)NS(=O)(=O)c1cc([N+](=O)[O-])ccc1Oc1ccc(I)cc1 | 2150 | 401 | 5.4 | – | –
CCOc1ccc(Oc2ccc([N+](=O)[O-])cc2S(=O)(=O)NC(=O)NC(C)(C)C)cc1 | 19200 | 1100 | 17.5 | – | –
CCCCCNC(=O)NS(=O)(=O)c1cc([N+](=O)[O-])ccc1Oc1cccc(Cl)c1 | 2390 | 201 | 11.9 | – | –
Cc1ccc(Nc2ccc([N+](=O)[O-])cc2S(=O)(=O)NC(=O)NC(C)(C)C)cc1 | – | – | 6.01 | – | –
CC(C)(C)NC(=O)NS(=O)(=O)c1cc([N+](=O)[O-])ccc1Oc1ccc(Br)cc1 | 1660 | 523 | 3.2 | – | –
Cc1cc(Oc2ccc([N+](=O)[O-])cc2S(=O)(=O)NC(=O)NC(C)(C)C)ccc1Cl | 1060 | 111 | 9.6 | – | –
CC(C)(C)NC(=O)NS(=O)(=O)c1cc([N+](=O)[O-])ccc1Oc1cccc(Cl)c1 | 698 | 73 | 9.6 | – | –
CC(C)(C)NC(=O)NS(=O)(=O)c1cc([N+](=O)[O-])ccc1Oc1cccc(Br)c1 | 683 | 59 | 11.6 | – | –
CCCOc1ccc(Oc2ccc([N+](=O)[O-])cc2S(=O)(=O)NC(=O)NC(C)(C)C)cc1 | 10800 | 875 | 12.3 | – | –
CCCCCNC(=O)NS(=O)(=O)c1cc([N+](=O)[O-])ccc1Oc1ccc(Cl)c(C)c1 | 3720 | 565 | 6.6 | – | –
CCCCCNC(=O)NS(=O)(=O)c1cc([N+](=O)[O-])ccc1Oc1cccc(Br)c1 | 5860 | 413 | 14.2 | – | –
Cc1ccccc1Oc1ccc([N+](=O)[O-])cc1S(=O)(=O)NC(=O)NC(C)C | 8750 | 501 | 17.5 | – | –
Cc1ccc(Oc2ccc([N+](=O)[O-])cc2S(=O)(=O)N/C(=N\C#N)NC(C)(C)C)cc1 | – | – | 3.6 | – | –

SMILES | IC50 (Thromboxane A2 receptor [1]) [nM] | IC50 (Thromboxane A2 receptor [2]) [nM] | Ratio IC50 [3] | IC50 (Platelet) [nM] | Activity [4]
CC(C)(C)NC(=O)NS(=O)(=O)c1cc([N+](=O)[O-])ccc1Oc1ccc(Cl)cc1 | 3050 | 400 | 7.6 | – | –
COc1cccc(Oc2ccc([N+](=O)[O-])cc2S(=O)(=O)NC(=O)NC(C)(C)C)c1 | 1970 | 99 | 19.9 | – | –
CCCCCNC(=O)NS(=O)(=O)c1cc([N+](=O)[O-])ccc1Oc1cccc(I)c1 | 4520 | 885 | 5.1 | – | –
CCCCCNC(=O)NS(=O)(=O)c1cc([N+](=O)[O-])ccc1Oc1ccc(I)cc1 | 2190 | 302 | 7.2 | – | –
CCCCCNC(=O)NS(=O)(=O)c1cc([N+](=O)[O-])ccc1Oc1ccc(OCC)cc1 | 13600 | 749 | 18.1 | – | –
COc1cc(C)ccc1Oc1ccc([N+](=O)[O-])cc1S(=O)(=O)NC(=O)NC(C)(C)C | 528 | 52 | 10.2 | – | –
Cc1cccc(Oc2ccc([N+](=O)[O-])cc2S(=O)(=O)NC(=O)NC(C)C)c1 | 2640 | 205 | 12.9 | – | –
CCCCCNC(=O)NS(=O)(=O)c1cc([N+](=O)[O-])ccc1Oc1ccccc1Br | 3130 | 423 | 7.4 | – | –
Cc1ccccc1Oc1ccc([N+](=O)[O-])cc1S(=O)(=O)NC(=O)NC(C)(C)C | 3760 | 233 | 16.1 | – | –
Cc1ccc(Oc2ccc([N+](=O)[O-])cc2S(=O)(=O)NC(=O)NC(C)C)cc1 | 8760 | 843 | 10.4 | – | –
CCCCNC(=O)NS(=O)(=O)c1cc([N+](=O)[O-])ccc1Oc1ccccc1C | 673 | 42 | 16.1 | – | –
CCCCCNC(=O)NS(=O)(=O)c1cc([N+](=O)[O-])ccc1Oc1ccccc1C | 1630 | 181 | 9 | – | –
CCCCNC(=O)NS(=O)(=O)c1cc([N+](=O)[O-])ccc1Oc1cccc(C)c1 | 1910 | 155 | 12.3 | – | –
COc1ccc(Oc2ccc([N+](=O)[O-])cc2S(=O)(=O)NC(=O)NC(C)(C)C)cc1 | 1940 | 152 | 12.7 | – | –
CC(C)(C)NC(=O)NS(=O)(=O)c1cc([N+](=O)[O-])ccc1Oc1ccccc1Cl | 2420 | 205 | 11.8 | – | –
CCCCCNC(=O)NS(=O)(=O)c1cc([N+](=O)[O-])ccc1Oc1ccccc1Cl | 3060 | 387 | 7.9 | – | –
CCCCCNC(=O)NS(=O)(=O)c1cc([N+](=O)[O-])ccc1Oc1ccc(OCCC)cc1 | 27200 | 4840 | 5.6 | – | –
Cc1cccc(Oc2ccc([N+](=O)[O-])cc2S(=O)(=O)NC(=O)NC(C)(C)C)c1 | 398 | 17 | – | 513 | Active
CCCNC(=O)NS(=O)(=O)c1cc([N+](=O)[O-])ccc1Oc1ccc(C)cc1 | 4220 | 448 | 9.4 | – | –

Source: ChEMBL document CHEMBL1148712, “Design, synthesis, and SAR study of a series of N-alkyl-N'-[2-(aryloxy)-5-nitrobenzenesulfonyl]ureas and -cyanoguanidine as selective antagonists of the TPalpha and TPbeta isoforms of the human thromboxane A2 receptor” (J Med Chem, 2007)
